The text below walks through data of ChEMBL document CHEMBL3612009, “Synthesis and structure-activity relationship study of a new series of antiparasitic aryloxyl thiosemicarbazones inhibiting Trypanosoma cruzi cruzain” (Eur J Med Chem, 2015).

Structures are written as SMILES. A value given as a limit tells only on which side of the number the result lay.

The subject of data set [1] is Trypanosoma cruzi. Put plainly: Antitrypanosomal activity against amastigote and trypomastigote forms of Trypanosoma cruzi Tulahuen expressing beta-galactosidase gene infected in mouse L-929 cells assessed as inhibition of parasite growth at 100 uM after 7 days by colorimetric betagalactosidase assay. In kind it is functional. Conditions: L929, 168 h.
Data set [2] in a line: Cytotoxicity against BALB/c mouse splenocytes assessed as maximum non-toxic concentration by measuring [3H]-thymidine incorporation after 24 hrs by liquid scintillation counting. Format: cell-based, Splenocyte. The method in brief: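 BALB/c splenocytes, 5 x 10^6 cells/well, given compounds at 1.23, 3.7, 33.33 and 100 µg/mL, 1% DMSO final, triplicate; 24 h at 37 °C, 5% CO2. Then 1.0 µCi [3H]-thymidine added; cells harvested and counted by liquid scintillation. Highest non-cytotoxic concentration taken from % incorporation.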

For data set [3], the system named is Trypanosoma cruzi. Put plainly: Antiparasitic activity against trypomastigotes of Trypanosoma cruzi Y assessed as reduction of parasite count after 24 hrs. In kind it is functional.
In data set [4] the test system is Trypanosoma cruzi. Put plainly: Antitrypanosomal activity against amastigote and trypomastigote forms of Trypanosoma cruzi Tulahuen expressing beta-galactosidase gene infected in mouse L-929 cells assessed as inhibition of parasite growth after 7 days by colorimetric betagalactosidase assay. Format: functional, organism-based. Conditions: L929, 168 h.
Data set [5] concerns Trypanosoma cruzi. Put plainly: Antiparasitic activity against epimastigotes of Trypanosoma cruzi Dm28c assessed as reduction of parasite count after 5 days. In kind it is functional. The settings on record: 120 h.
A short description of data set [6]: Cytotoxicity against mouse L929 cells assessed as cell viability after 96 hrs by alamarBlue assay. In kind it is cell-based. Summed up:
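Uninfected L-929 cells at the same cell number and timing as the beta-galactosidase assay; increasing concentrations starting at the T. cruzi IC50, quadruplicate. After 96 h, alamarBlue added; absorbance at 570 and 600 nm read 6 h later. Viability as % reduction versus untreated; CC50 by linear interpolation.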

In data set [7] the target is Cruzipain (Trypanosoma cruzi) (UniProt P25779). Put plainly: Inhibition of Trypanosoma cruzi catalytic activity of cruzain using Z-FR-AMC as substrate at 50 uM after 10 mins by fluorescence assay.
Sequence of Cruzipain (Trypanosoma cruzi) (P25779 123-467 limits assumed): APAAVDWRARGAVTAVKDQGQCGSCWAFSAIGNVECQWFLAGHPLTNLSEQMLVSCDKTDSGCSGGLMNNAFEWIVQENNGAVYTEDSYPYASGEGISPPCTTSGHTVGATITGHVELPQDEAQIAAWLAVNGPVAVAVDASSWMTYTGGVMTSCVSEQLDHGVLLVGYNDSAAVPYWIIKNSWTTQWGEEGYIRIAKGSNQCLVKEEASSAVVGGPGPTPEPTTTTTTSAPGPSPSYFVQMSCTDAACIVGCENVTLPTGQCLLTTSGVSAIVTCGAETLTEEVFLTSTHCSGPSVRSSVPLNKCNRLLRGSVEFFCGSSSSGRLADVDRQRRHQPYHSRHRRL
A short description of data set [8]: Selectivity index, ratio of CC50 for mouse L929 cells to IC50 for amastigote and trypomastigote forms of Trypanosoma cruzi Tulahuen. In kind it is functional. The method in brief: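 SI = CC50 in uninfected L-929 fibroblasts (alamarBlue, 96 h) divided by IC50 against intracellular amastigote/trypomastigote forms (beta-galactosidase assay, 7 days).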

Usually inhibition stands for the share of the control response that was lost under treatment. For orientation: IC50 means the concentration that inhibits the measured activity by half. `NC(=S)N/N=C(/COc1ccc(Br)cc1)c1ccc(Br)cc1`: the inhibition at 100 µM in data set [1] is above 70%. For the same compound, in data set [2], the MNTC at 24 h was 22600 nM. In addition, the CC50 in data set [3] was found to be 3.9 µM. Besides, the figures for the half-maximal inhibitory concentration (IC50) in data set [4] and in data set [5] were below 8.1 µM and 11.9 µM, respectively. Moreover, the CC50 at 96 h in data set [6] was 22.6 µM. This compound returned an inhibition in data set [7] of 11.8%. The “Ratio CC50/IC50” value in data set [8] is on record as above 2.8.

For `NC(=S)N/N=C(\COc1ccc2ccccc2c1)c1ccc(Br)cc1`, the inhibition at 100 µM in data set [1] is above 70%. In data set [2], the MNTC at 24 h turned out to be 2400 nM. In addition, in data set [3], the CC50 is 5 µM. For the same compound, the IC50 in data set [4] was found to be 13.5 µM; in data set [5], 5.3 µM. The CC50 at 96 h in data set [6] was above 193 µM. The compound also returned an inhibition in data set [7] of 72.1%. In data set [8], the “Ratio CC50/IC50” value is listed as above 14.3.

For `NC(=S)N/N=C(\COc1cccc(Cl)c1Cl)c1ccc(Br)cc1`, the inhibition at 100 µM in data set [1] was above 70%. The MNTC at 24 h in data set [2] is 23100 nM. Besides, in data set [3], the CC50 turned out to be 5.7 µM. Also, the IC50 in data set [4] was determined as 10.8 µM; in data set [5], 4.4 µM. The CC50 at 96 h in data set [6] was determined as 23.1 µM. In data set [7], the inhibition stood at 81.8%. For the same compound, the “Ratio CC50/IC50” value in data set [8] came to 2.8.

With `NC(=S)N/N=C(\COc1ccc(I)cc1)c1ccc(Br)cc1`, the inhibition at 100 µM in data set [1] is above 70%. Besides, the MNTC at 24 h in data set [2] stood at 2100 nM. Also, the CC50 in data set [3] worked out at 2.1 µM. Further, the half-inhibitory concentration (IC50) in data set [4] was 8.6 µM; in data set [5], 2.9 µM. In addition, the CC50 at 96 h in data set [6] was below 20.4 µM. The compound also gave an inhibition in data set [7] of 63.3%. In addition, the “Ratio CC50/IC50” value in data set [8] is 2.4.

In the case of `CC(C)(C)c1ccc(OC/C(=N\NC(N)=S)c2ccc(Br)cc2)cc1`, in data set [1], the inhibition at 100 µM was above 70%. Moreover, the MNTC at 24 h in data set [2] came to 2400 nM. For the same compound, the CC50 in data set [3] is 2.2 µM. Besides, the IC50 in data set [4] stood at 15.2 µM; in data set [5] it was 5.2 µM. For the same compound, the CC50 at 96 h in data set [6] was found to be 23.8 µM. In data set [7], this compound gave an inhibition of 85.3%. In addition, the “Ratio CC50/IC50” value in data set [8] stood at 1.6.

Take `CNC(=S)N/N=C(/COc1ccc(Br)cc1)c1ccc(OC)cc1`: the inhibition at 100 µM in data set [1] was above 70%. In addition, in data set [3], the CC50 stood at 3.6 µM. In addition, the IC50 in data set [5] came out at 4.5 µM. In data set [7], this compound gave an inhibition of 29.8%.

Take `COc1cccc(OC/C(=N\NC(N)=S)c2ccc(Br)cc2)c1`: the inhibition at 100 µM in data set [1] is above 70%. For the same compound, in data set [2], the MNTC at 24 h turned out to be 2500 nM. The CC50 in data set [3] amounted to 1.2 µM. Moreover, the IC50 in data set [4] was 9.9 µM; in data set [5], 3.7 µM. The CC50 at 96 h in data set [6] was found to be 50.7 µM. The inhibition in data set [7] came out at 62.8%. Also, the “Ratio CC50/IC50” value in data set [8] is 5.1.

`CC1CS(=O)(=O)CCN1/N=C/c1ccc([N+](=O)[O-])o1` (stereo unspecified) [NIFURTIMOX]: in data set [3], the CC50 was 2.7 µM.

On to `CNC(=S)N/N=C(/COc1ccc(Br)cc1)c1ccc(F)cc1`, for which the inhibition at 100 µM in data set [1] was above 70%. Besides, the CC50 in data set [3] was 7.4 µM. In data set [5], the half-maximal inhibitory concentration (IC50) is 15.7 µM. The inhibition in data set [7] is 30%.

Turning to `Fc1ccc(/C(COc2ccc(Br)cc2)=N\NC(=S)Nc2ccccc2)cc1`, the inhibition at 100 µM in data set [1] was above 70%. The CC50 in data set [3] came out at 15.6 µM. For the same compound, the inhibition in data set [7] came out at 35%.

For `COc1ccc(/C(COc2ccc(Br)cc2)=N\NC(=S)Nc2ccccc2)cc1`, the inhibition at 100 µM in data set [1] was above 70%. Besides, the IC50 in data set [5] came out at 10.2 µM. In data set [7], the inhibition is 42.8%.

Turning to `NC(=S)N/N=C(\COc1cccc2ccccc12)c1ccc(Br)cc1`, the inhibition at 100 µM in data set [1] is above 70%. The MNTC at 24 h in data set [2] was 2400 nM. In data set [3], the CC50 was determined as 3.4 µM. The IC50 in data set [4] worked out at 48.3 µM; in data set [5], 3 µM. Besides, in data set [6], the CC50 at 96 h is below 96.5 µM. For the same compound, in data set [8], the “Ratio CC50/IC50” value is below 2.

For `NC(=S)N/N=C(\COc1cccc(-c2ccccc2)c1)c1ccc(Br)cc1`, the inhibition at 100 µM in data set [1] was above 70%. For the same compound, in data set [2], the MNTC at 24 h is 2300 nM. Besides, the CC50 in data set [3] turned out to be 28.3 µM. For the same compound, the values for the IC50 in data set [4] and in data set [5] were above 182 µM and 4.4 µM, respectively. For the same compound, the inhibition in data set [7] was found to be 65.4%.
